According to BindingDB's records for doi:10.1016/j.bmcl.2009.03.011 (Cytrx, 2009):

Target: T1, Heat shock factor protein 1 (Homo sapiens, UniProt Q00613)
T1 sequence (Q00613 whole entry): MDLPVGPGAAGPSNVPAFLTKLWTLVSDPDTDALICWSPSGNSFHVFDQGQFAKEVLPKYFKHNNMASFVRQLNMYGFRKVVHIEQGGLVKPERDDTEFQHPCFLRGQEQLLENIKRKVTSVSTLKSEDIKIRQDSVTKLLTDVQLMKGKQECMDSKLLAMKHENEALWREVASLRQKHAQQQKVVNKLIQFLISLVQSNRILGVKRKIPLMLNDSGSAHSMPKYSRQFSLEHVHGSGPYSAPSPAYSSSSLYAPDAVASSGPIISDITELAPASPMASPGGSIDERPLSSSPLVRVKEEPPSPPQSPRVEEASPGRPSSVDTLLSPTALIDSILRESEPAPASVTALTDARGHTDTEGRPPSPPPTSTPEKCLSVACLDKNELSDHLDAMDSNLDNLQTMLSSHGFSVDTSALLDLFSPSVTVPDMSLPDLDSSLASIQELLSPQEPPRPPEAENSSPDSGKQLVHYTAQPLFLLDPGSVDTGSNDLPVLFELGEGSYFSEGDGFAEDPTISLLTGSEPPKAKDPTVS
Test: Transcriptional activation of HSF1 in heat shock stress-induced human HeLa cells assessed as granule formation treated 1 hr before heat shock challenge measured after 2 hrs by immunocytochemical staining
Procedure, shortened: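 HeLa cells given compound 1 h, then heat shock at 41 °C for 2 h without recovery; HSF1 immunocytochemical staining, quantified by high-content imaging. Range 0.3–80 µM, twofold dilution, 200-fold overall.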

## OC(CO/N=C(\Cl)c1nc2c(F)cccc2o1)CN1CCCCC1 (configuration not stated) [4-fluoro-N-(2-hydroxy-3-(piperidin-1-yl)propoxy)benzo[d]oxazole-2-carbimidoyl chloride]
  EC50: 20.2 µM

## CCS(=O)(=O)c1ccc2oc(/C(Cl)=N/OCC(O)CN3CCCCC3)nc2c1 (configuration not stated) [5-(ethylsulfonyl)-N-(2-hydroxy-3-(piperidin-1-yl)propoxy)benzo[d]oxazole-2-carbimidoyl chloride]
  EC50: 42.9 µM

## OC(CO/N=C(\Cl)c1nc2cc(Cl)ccc2o1)CN1CCCCC1 (configuration not stated) [5-chloro-N-(2-hydroxy-3-(piperidin-1-yl)propoxy)benzo[d]oxazole-2-carbimidoyl chloride]
  EC50: 20.9 µM

## OC(CO/N=C(\Cl)c1nc2cc(F)ccc2o1)CN1CCCCC1 (configuration not stated) [5-fluoro-N-(2-hydroxy-3-(piperidin-1-yl)propoxy)benzo[d]oxazole-2-carbimidoyl chloride]
  EC50: 51.3 µM

## CN(C)S(=O)(=O)c1ccc2nc(/C(Cl)=N/OCC(O)CN3CCCCC3)oc2c1 (configuration not stated) [6-(N,N-dimethylsulfamoyl)-N-(2-hydroxy-3-(piperidin-1-yl)propoxy)benzo[d]oxazole-2-carbimidoyl chloride]
  EC50: 41.6 µM

## OC(CO/N=C(\Cl)c1nc2ccc(Cl)cc2o1)CN1CCCCC1 (configuration not stated) [6-chloro-N-(2-hydroxy-3-(piperidin-1-yl)propoxy)benzo[d]oxazole-2-carbimidoyl chloride]
  EC50: 22.9 µM

## OC(CO/N=C(\Cl)c1nc2ccc(F)cc2o1)CN1CCCCC1 (configuration not stated) [6-fluoro-N-(2-hydroxy-3-(piperidin-1-yl)propoxy)benzo[d]oxazole-2-carbimidoyl chloride]
  EC50: 29.4 µM

## OC(CO/N=C(\Cl)c1nc2cccc(F)c2o1)CN1CCCCC1 (configuration not stated) [7-fluoro-N-(2-hydroxy-3-(piperidin-1-yl)propoxy)benzo[d]oxazole-2-carbimidoyl chloride]
  EC50: 18.5 µM

## CCCN(C[C@H](O)CO/N=C(\Cl)c1nc2ccccc2o1)C(C)C [(S)-N-(2-hydroxy-3-(isopropyl(propyl)amino)propoxy)benzo[d]oxazole-2-carbimidoyl chloride]
  EC50: 24.1 µM

## CC(C)N(CCO)CC(O)CO/N=C(\Cl)c1nc2ccccc2o1 (configuration not stated) [N-(2-hydroxy-3-((2-hydroxyethyl)(isopropyl)amino)propoxy)benzo[d]oxazole-2-carbimidoyl chloride]
  EC50: 28.7 µM

## Cc1ccc2oc(/C(Cl)=N/OCC(O)CN3CCCCC3)nc2c1 (configuration not stated) [N-(2-hydroxy-3-(piperidin-1-yl)propoxy)-5-methylbenzo[d]oxazole-2-carbimidoyl chloride]
  EC50: 41.6 µM

## Cc1ccc2nc(/C(Cl)=N/OCC(O)CN3CCCCC3)oc2c1 (configuration not stated) [N-(2-hydroxy-3-(piperidin-1-yl)propoxy)-6-methylbenzo[d]oxazole-2-carbimidoyl chloride]
  EC50: 31 µM

## OC(CO/N=C(\Cl)c1nc2ccccc2o1)CN1CCCCC1 (configuration not stated) [N-(2-hydroxy-3-(piperidin-1-yl)propoxy)benzo[d]oxazole-2-carbimidoyl chloride]
  EC50: 41.7 µM

## OC(CO/N=C(\Cl)c1nc2ccccc2s1)CN1CCCCC1 (configuration not stated) [N-(2-hydroxy-3-(piperidin-1-yl)propoxy)benzo[d]thiazole-2-carbimidoyl chloride]
  EC50: 52.6 µM

## OC(CO/N=C(\Cl)c1nc2c(ccc3ccccc32)o1)CN1CCCCC1 (configuration not stated) [N-(2-hydroxy-3-(piperidin-1-yl)propoxy)naphtho[1,2-d]oxazole-2-carbimidoyl chloride]
  EC50: 12.1 µM

## OC(CO/N=C(\Cl)c1nc2ccccc2s1)CN1CCCC1 (configuration not stated) [N-(2-hydroxy-3-(pyrrolidin-1-yl)propoxy)benzo[d]thiazole-2-carbimidoyl chloride]
  EC50: 62.8 µM

## CC1CCCC(C)N1CC(O)CO/N=C(\Cl)c1nc2ccccc2o1 (configuration not stated) [N-(3-(2,6-dimethylpiperidin-1-yl)-2-hydroxypropoxy)benzo[d]oxazole-2-carbimidoyl chloride]
  EC50: 32.4 µM

## CC1CC(C)CN(CC(O)CO/N=C(\Cl)c2nc3ccccc3o2)C1 (configuration not stated) [N-(3-(3,5-dimethylpiperidin-1-yl)-2-hydroxypropoxy)benzo[d]oxazole-2-carbimidoyl chloride]
  EC50: 17.4 µM

## OC(CO/N=C(\Cl)c1nc2ccccc2o1)CN1CCCC(F)C1 (configuration not stated) [N-(3-(3-fluoropiperidin-1-yl)-2-hydroxypropoxy)benzo[d]oxazole-2-carbimidoyl chloride]
  EC50: 52.6 µM

## CC(C)N(CCCF)CC(O)CO/N=C(\Cl)c1nc2ccccc2o1 (configuration not stated) [N-(3-((3-fluoropropyl)(isopropyl)amino)-2-hydroxypropoxy)benzo[d]oxazole-2-carbimidoyl chloride]
  EC50: 22.8 µM

## CC(C)N(CC(O)CO/N=C(\Cl)c1nc2ccccc2o1)CC1CC1 (configuration not stated) [N-(3-((cyclopropylmethyl)(isopropyl)amino)-2-hydroxypropoxy)benzo[d]oxazole-2-carbimidoyl chloride]
  EC50: 12.4 µM

## CCCCN(CCCC)CC(O)CO/N=C(\Cl)c1nc2ccccc2o1 (configuration not stated) [N-(3-(dibutylamino)-2-hydroxypropoxy)benzo[d]oxazole-2-carbimidoyl chloride]
  EC50: 20.9 µM

## CCN(CC)CC(O)CO/N=C(\Cl)c1nc2ccccc2o1 (configuration not stated) [N-(3-(diethylamino)-2-hydroxypropoxy)benzo[d]oxazole-2-carbimidoyl chloride]
  EC50: 27.1 µM

## CC(C)N(CC(O)CO/N=C(\Cl)c1nc2ccccc2o1)C(C)C (configuration not stated) [N-(3-(diisopropylamino)-2-hydroxypropoxy)benzo[d]oxazole-2-carbimidoyl chloride]
  EC50: 25.5 µM

## CCCN(CCC)CC(O)CO/N=C(\Cl)c1nc2ccccc2o1 (configuration not stated) [N-(3-(dipropylamino)-2-hydroxypropoxy)benzo[d]oxazole-2-carbimidoyl chloride]
  EC50: 23.9 µM

## CCCN(CC)CC(O)CO/N=C(\Cl)c1nc2ccccc2o1 (configuration not stated) [N-(3-(ethyl(propyl)amino)-2-hydroxypropoxy)benzo[d]oxazole-2-carbimidoyl chloride]
  EC50: 23 µM

## CC(C)N(CC(O)CO/N=C(\Cl)c1nc2ccccc2o1)C(C)(C)C (configuration not stated) [N-(3-(tert-butyl(isopropyl)amino)-2-hydroxypropoxy)benzo[d]oxazole-2-carbimidoyl chloride]
  EC50: 16.6 µM
